Measured values collected from several papers.
Each line is one published result; the experiments were not run side by side.
Target: Carbonic anhydrase 12 (CA12, Homo sapiens, UniProt O43570)
Effect on: enzyme activity
Action: inhibitor

test | measurement | value | Structure (SMILES)
stopped-flow | Ki | 54.2 nM | Cc1cc(=O)oc2cc(OCCCCSC#N)ccc12
absorbance | IC50 | 790 nM | CS(=O)(=O)Nc1ccc(Nc2nc(-c3cc4ccccc4oc3=O)cs2)cc1Oc1ccccc1
stopped-flow | Ki | 1830 nM | Cc1ccc(OC(=O)c2ccc(=O)oc2)cc1
absorbance | IC50 | 880 nM | NS(=O)(=O)c1ccc(-c2ccc(Nc3ccncc3)cc2)cc1
absorbance | IC50 | 1880 nM | COc1ccc2oc(=O)c(-c3csc(Nc4ccc(C(=O)O)cc4)n3)cc2c1
stopped-flow | Ki | 234 nM | N#CSCCCCOc1ccc2c(-c3ccccc3)cc(=O)oc2c1
stopped-flow | Ki | 54800 nM | COc1ccc(-n2cc(COC(=O)c3ccc(=O)oc3)nn2)cc1
absorbance | IC50 | 610 nM | CS(=O)(=O)Nc1ccc(Nc2nc(-c3cc4cc(Br)ccc4oc3=O)cs2)cc1Oc1ccccc1
stopped-flow | Ki | 82800 nM | CC1CCCCC1OC(=O)c1ccc(=O)oc1 (stereo not shown)
absorbance | IC50 | 2780 nM | NS(=O)(=O)c1ccc(-c2ccc(Nc3ccc(F)c(Cl)c3)cc2)cc1
